Assay results as given in ChEMBL document CHEMBL1144027, “Synthesis and antimycobacterial evaluation of newer 1-cyclopropyl-1,4-dihydro-6-fluoro-7-(substituted secondary amino)-8-methoxy-5-(sub)-4-oxoquinoline-3-carboxylic acids” (Bioorg Med Chem, 2008).
pIC50: −log10 of the molar value. Values after ≈ are worked out from the molar mass of the structure shown.

Key:
[1] = tested on: Mycolicibacterium smegmatis; experiment: Antimycobacterial activity against Mycobacterium smegmatis MC2 by agar dilution method; assay type: functional
In short: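 Agar dilution in Middlebrook 7H11 agar with OADC, run along NCCLS-recommended lines; M. smegmatis ATCC 14468 (MC2); MIC determined in duplicate.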

[2] = tested on: Mycobacterium tuberculosis; experiment: Antimycobacterial activity against Mycobacterium tuberculosis H37Rv by agar dilution method; assay type: functional
In short: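 Agar dilution MIC on Middlebrook 7H11 agar with OADC, following the NCCLS-recommended approach, run in duplicate. The MDR clinical isolate was resistant to isoniazid, rifampicin, ethambutol and ofloxacin.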

[3] = tested on: Vero; experiment: Cytotoxicity against african green monkey Vero cells after 72 hrs by MTT assay; assay type: cell-based; conditions: Chlorocebus sabaeus
In short: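 Mammalian Vero cells exposed to compounds at 62.5 µg/ml for 72 h; viability read by cellular conversion of MTT to formazan (Cell Titer 96 non-radioactive proliferation assay).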

[4] = biological target: DNA gyrase subunit B (Mycobacterium smegmatis (strain ATCC 700084 / mc(2)155), UniProt A0QNE0); experiment: Inhibition of Mycobacterium smegmatis MC2 DNA gyrase GyrB ATPase supercoiling activity; design: species or system Mycolicibacterium smegmatis
In short: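 Gyrase purified from M. smegmatis MC2 cells; compounds in DMSO pre-incubated with enzyme, then 400 ng relaxed pUC18 added in 35 mM Tris-HCl pH 7.5, 5 mM MgCl2, 25 mM K glutamate, 2 mM spermidine, 2 mM ATP, BSA, tRNA, 5% glycerol; 30 min; heat-stopped 65 °C 15 min; agarose gel, ethidium bromide staining; ciprofloxacin 10 µg/ml and 5% DMSO controls.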

[5] = tested on: Mus musculus; experiment: Phototoxicity in Swiss albino mouse assessed as ear thickness at 140 mg/kg, po after 4 hrs of irradiation; assay type: organism-based; design: dose 140 mg/kg, route oral; conditions: in vivo
In short: (§1)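 Female Swiss albino mice (~2 months, 20-25 g), fasted ≥18 h, single 140 mg/kg oral gavage dose; groups of 6 (compound, lomefloxacin HCl 140 mg/kg, 0.5% carboxymethylcellulose vehicle 10 ml/kg); UV irradiation 4 h (~18 J/cm²) right after dosing; both ears scored for erythema, oedema, thickness pre-dose, at end of irradiation, and ~24-96 h; thickness given as mean of both ears ± SEM.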

[6] = tested on: Mus musculus; experiment: Phototoxicity in Swiss albino mouse assessed as ear thickness at 140 mg/kg, po after 24 hrs of irradiation; assay type: organism-based; design: dose 140 mg/kg, route oral; conditions: in vivo; in short: as §1
[7] = tested on: Mus musculus; experiment: Phototoxicity in Swiss albino mouse assessed as ear thickness at 140 mg/kg, po after 48 hrs of irradiation; assay type: organism-based; design: dose 140 mg/kg, route oral; conditions: in vivo; in short: as §1
[8] = tested on: Mus musculus; experiment: Phototoxicity in Swiss albino mouse assessed as ear thickness at 140 mg/kg, po after 72 hrs of irradiation; assay type: organism-based; design: dose 140 mg/kg, route oral; conditions: in vivo; in short: as §1
[9] = tested on: Mus musculus; experiment: Phototoxicity in Swiss albino mouse assessed as ear thickness at 140 mg/kg, po after 96 hrs of irradiation; assay type: organism-based; design: dose 140 mg/kg, route oral; conditions: in vivo; in short: as §1
[10] = tested on: Mus musculus; experiment: Phototoxicity in Swiss albino mouse assessed as erythema incidence at 140 mg/kg, po after 24 hrs of irradiation; assay type: organism-based; design: dose 140 mg/kg, route oral; conditions: in vivo; in short: as §1
[11] = tested on: Mus musculus; experiment: (§2) Phototoxicity in Swiss albino mouse assessed as erythema incidence at 140 mg/kg, po after 48 hrs of irradiation; assay type: organism-based; design: dose 140 mg/kg, route oral; conditions: in vivo; in short: as §1
[12] = tested on: Mus musculus; experiment: as §2; assay type: organism-based; design: dose 140 mg/kg, route oral; conditions: in vivo; in short: as §1; remark: listed apart in the source
[13] = tested on: Mus musculus; experiment: Phototoxicity in Swiss albino mouse assessed as erythema incidence at 140 mg/kg, po after 96 hrs of irradiation; assay type: organism-based; design: dose 140 mg/kg, route oral; conditions: in vivo; in short: as §1
[14] = tested on: Mus musculus; experiment: Phototoxicity in Swiss albino mouse assessed as erythema incidence at 140 mg/kg, po after 4 hrs of irradiation; assay type: organism-based; design: dose 140 mg/kg, route oral; conditions: in vivo; in short: as §1
[15] = tested on: Mycobacterium tuberculosis; experiment: Antimycobacterial activity against Mycobacterium tuberculosis ATCC 35801 infected in CD1 mouse assessed as bacterial load in lungs at 50 mg/kg, ip after 10 days; assay type: functional; conditions: route intraperitoneal
In short: (§3)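 Female CD-1 mice, 6 weeks old, six per group, infected IV via caudal vein with ~10⁷ viable organisms. Intraperitoneal treatment started 10 days after inoculation and ran 10 days. At 35 days post-infection, spleens and right lungs were homogenised and serially 10-fold diluted onto 7H10 agar, incubated 4 weeks at 37 °C in ambient air. CFU compared with vehicle-treated controls.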

[16] = tested on: Mycobacterium tuberculosis; experiment: Antimycobacterial activity against Mycobacterium tuberculosis ATCC 35801 infected in CD1 mouse assessed as bacterial load in spleen at 50 mg/kg, ip after 10 days; assay type: functional; conditions: route intraperitoneal; in short: as §3
[17] = tested on: Mycobacterium tuberculosis; experiment: Antimycobacterial activity against Mycobacterium tuberculosis ATCC 35801 infected in CD1 mouse assessed as bacterial load in lungs at 25 mg/kg, ip after 10 days; assay type: functional; conditions: route intraperitoneal; in short: as §3
[18] = tested on: Mycobacterium tuberculosis; experiment: Antimycobacterial activity against Mycobacterium tuberculosis ATCC 35801 infected in CD1 mouse assessed as bacterial load in spleen at 25 mg/kg, ip after 10 days; assay type: functional; conditions: route intraperitoneal; in short: as §3

Sequence of DNA gyrase subunit B (Mycobacterium smegmatis (strain ATCC 700084 / mc(2)155), UniProt A0QNE0) (A0QNE0 whole entry): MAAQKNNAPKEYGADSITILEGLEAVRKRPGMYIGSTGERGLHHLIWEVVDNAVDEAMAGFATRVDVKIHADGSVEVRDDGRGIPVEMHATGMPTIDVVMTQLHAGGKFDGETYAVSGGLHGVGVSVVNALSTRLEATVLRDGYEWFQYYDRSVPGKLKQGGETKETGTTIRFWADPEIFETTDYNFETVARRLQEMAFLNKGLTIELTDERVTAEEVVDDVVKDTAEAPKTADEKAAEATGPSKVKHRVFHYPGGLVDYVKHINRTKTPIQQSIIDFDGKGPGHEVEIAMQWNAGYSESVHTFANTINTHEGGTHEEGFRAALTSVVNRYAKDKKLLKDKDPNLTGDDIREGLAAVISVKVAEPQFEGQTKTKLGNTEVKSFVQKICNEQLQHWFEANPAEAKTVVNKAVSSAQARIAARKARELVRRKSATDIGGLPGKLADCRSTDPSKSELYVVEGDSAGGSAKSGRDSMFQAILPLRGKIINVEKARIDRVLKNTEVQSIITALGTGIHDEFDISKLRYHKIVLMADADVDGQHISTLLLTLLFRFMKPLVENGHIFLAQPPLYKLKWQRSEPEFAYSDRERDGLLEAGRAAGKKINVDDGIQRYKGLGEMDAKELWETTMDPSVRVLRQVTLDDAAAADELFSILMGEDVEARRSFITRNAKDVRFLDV

Row | Compound | MIC [1] | MIC [2] | pIC50 [3] | other results
1 | COc1c(N2CCC(O)(c3ccc(Cl)cc3)CC2)c(F)cc2c(=O)c(C(=O)O)cn(C3CC3)c12 | 12.8 µM (≈ 6.25 µg/mL) | 6.43 µM (≈ 3.13 µg/mL) | – | –
2 | COc1c(N2CCSCC2)c(F)cc2c(=O)c(C(=O)O)cn(C3CC3)c12 | 4.12 µM (≈ 1.56 µg/mL) | 2.06 µM (≈ 0.78 µg/mL) | 3.78 | –
3 | COc1c(N2CC(C)OC(C)C2)c(F)cc2c(=O)c(C(=O)O)cn(C3CC3)c12 (centres undefined) | 16 µM (≈ 6.25 µg/mL) | 3.99 µM (≈ 1.56 µg/mL) | 3.80 | –
4 | COc1c(N2CCN(C(=O)C3COc4ccccc4O3)CC2)c(F)c([N+](=O)[O-])c2c(=O)c(C(=O)O)cn(C3CC3)c12 (centres undefined) | 2.74 µM (≈ 1.56 µg/mL) | 1.37 µM (≈ 0.779 µg/mL) | 3.96 | pIC50 [4]: < 4.06
5 | COc1c(N2CCN(C)C(c3ccccc3)C2)c(F)cc2c(=O)c(C(=O)O)cn(C3CC3)c12 (centres undefined) | 27.7 µM (≈ 12.5 µg/mL) | 13.8 µM (≈ 6.25 µg/mL) | – | –
6 | COc1c(N2CCc3ccccc3C2C(=O)NC(C)(C)C)c(F)cc2c(=O)c(C(=O)O)cn(C3CC3)c12 (centres undefined) | 49.3 µM (≈ 25 µg/mL) | 12.3 µM (≈ 6.25 µg/mL) | – | –
7 | COc1c(N2COCC2(C)C)c(F)c([N+](=O)[O-])c2c(=O)c(C(=O)O)cn(C3CC3)c12 | 3.7 µM (≈ 1.56 µg/mL) | 1.85 µM (≈ 0.78 µg/mL) | 3.83 | –
8 | COc1c(N2COCC2(C)C)c(F)cc2c(=O)c(C(=O)O)cn(C3CC3)c12 | 16.6 µM (≈ 6.25 µg/mL) | 4.14 µM (≈ 1.56 µg/mL) | 3.78 | –
9 | COc1c(N2CCC(N3CCCCC3)CC2)c(F)cc2c(=O)c(C(=O)O)cn(C3CC3)c12 | 14.1 µM (≈ 6.25 µg/mL) | 7.06 µM (≈ 3.13 µg/mL) | – | –
10 | COc1c(N2CC(C)OC(C)C2)c(F)c([N+](=O)[O-])c2c(=O)c(C(=O)O)cn(C3CC3)c12 (centres undefined) | 1.79 µM (≈ 0.779 µg/mL) | 0.89 µM (≈ 0.388 µg/mL) | 3.84 | pIC50 [4]: 3.94; Activity [5]: 0.29 mm; Activity [6]: 0.35 mm; Activity [7]: 0.36 mm; Activity [8]: 0.34 mm; Activity [9]: 0.33 mm; Activity [10]: Non-toxic; Activity [11]: Non-toxic; Activity [12]: Non-toxic; Activity [13]: Non-toxic
11 | COc1c(N2CCC(N3CCCCC3)CC2)c(F)c([N+](=O)[O-])c2c(=O)c(C(=O)O)cn(C3CC3)c12 | 12.8 µM (≈ 6.25 µg/mL) | 6.41 µM (≈ 3.13 µg/mL) | – | –
12 | COc1c(N2CCC3(CC2)OCCO3)c(F)c([N+](=O)[O-])c2c(=O)c(C(=O)O)cn(C3CC3)c12 | 6.75 µM (≈ 3.13 µg/mL) | 0.84 µM (≈ 0.389 µg/mL) | 3.87 | –
13 | COc1c(N2CCSCC2)c(F)c([N+](=O)[O-])c2c(=O)c(C(=O)O)cn(C3CC3)c12 | 3.68 µM (≈ 1.56 µg/mL) | 1.84 µM (≈ 0.779 µg/mL) | 3.83 | pIC50 [4]: < 3.93
14 | COc1c(N2CCn3cc(C(=O)O)nc3C2)c(F)cc2c(=O)c(C(=O)O)cn(C3CC3)c12 | 7.08 µM (≈ 3.13 µg/mL) | 3.53 µM (≈ 1.56 µg/mL) | 3.85 | –
15 | COc1c(N2CCN(Cc3ccc4c(c3)OCO4)CC2)c(F)c([N+](=O)[O-])c2c(=O)c(C(=O)O)cn(C3CC3)c12 | 1.44 µM (≈ 0.778 µg/mL) | 0.35 µM (≈ 0.189 µg/mL) | 3.94 | Activity [5]: 0.27 mm; Activity [6]: 0.28 mm; Activity [7]: 0.3 mm; Activity [8]: 0.33 mm; Activity [9]: 0.31 mm; Activity [14]: Non-toxic; Activity [10]: Non-toxic
16 | COc1c(N2CCNC(C)C2)c(F)cc2c(=O)c(C(=O)O)cn(C3CC3)c12 (centres undefined) [GATIFLOXACIN] | 2.08 µM (≈ 0.781 µg/mL) | 1.04 µM (≈ 0.39 µg/mL) | < 3.81 | Activity [15]: 6.02; Activity [16]: 6.92
17 | NNC(=O)c1ccncc1 [ISONIAZID] | 45.6 µM (≈ 6.25 µg/mL) | 0.36 µM (≈ 0.0494 µg/mL) | < 3.34 | Activity [17]: 5.86; Activity [18]: 4.71
18 | CCn1cc(C(=O)O)c(=O)c2cc(F)c(N3CCNC(C)C3)c(F)c21 (centres undefined) [LOMEFLOXACIN] | – | – | – | Activity [5]: 0.4 mm; Activity [6]: 0.48 mm; Activity [7]: 0.53 mm; Activity [8]: 0.64 mm; Activity [9]: 0.6 mm; Activity [14]: Toxic; Activity [10]: Toxic; Activity [11]: Toxic; Activity [12]: Toxic; Activity [13]: Toxic
